Compound activity deposited in PubChem BioAssay by several laboratories.
Only some compounds are listed: those with a hit (about 2.5% of all), similar ones and a draw of the others.
ABHD5-PLIN5 inh = ABHD5-PLIN5 interaction inhibitors, primary screen, cell lysate, split luciferase complementation, luminescence; inhibition, % at 4 µM; 360,000 compounds, 0.78% hits; Split G. princeps luciferase complementation, 4 h; AID 602281, 2012;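 active means inhibition above the mean inhibition across every tested compound plus 3 SD, cut at about 22% in these data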
B2AR ag = beta2AR agonists driving receptor internalization, primary screen, cell-based, FAP fluorogen, flow cytometry; AID 504454, 2011; 340,000 compounds, 0.43% hits; response, % (test concentration not listed); Am2.2-beta2AR cells; Beta-2 adrenergic receptor (Homo sapiens), P07550;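 active means response above a set limit, near 3 SD of response in nonfluorescent compounds, cut at about 42% in these data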
Target sequence (P07550 whole entry, looked up): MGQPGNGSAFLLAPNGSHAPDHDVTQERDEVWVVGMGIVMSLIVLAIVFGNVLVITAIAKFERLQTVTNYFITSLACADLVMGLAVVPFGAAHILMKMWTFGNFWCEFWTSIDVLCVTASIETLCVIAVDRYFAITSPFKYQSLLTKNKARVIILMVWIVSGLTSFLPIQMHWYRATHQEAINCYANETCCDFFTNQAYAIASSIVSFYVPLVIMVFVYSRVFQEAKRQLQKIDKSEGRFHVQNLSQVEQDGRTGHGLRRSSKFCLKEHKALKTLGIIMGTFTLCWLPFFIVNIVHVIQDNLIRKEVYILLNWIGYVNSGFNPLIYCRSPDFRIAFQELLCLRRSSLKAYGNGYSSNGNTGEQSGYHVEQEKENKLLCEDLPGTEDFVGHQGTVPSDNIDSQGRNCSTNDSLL
GRK2 aptamer HTS = compounds blocking aptamer binding on GRK2 – biochemical, human GRK2, bead flow cytometry, HTS, primary screen; FAM-aptamer displacement from GRK2; inhibition of aptamer binding, % at 10 µM; 330,000 compounds, 0.59% hits;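 active means inhibition of aptamer binding above 40%, roughly 3 SD of noise, on plates passing a quality check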;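 further: median bead fluorescence of bound FAM aptamer so fluorescent compounds give negative values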
NadD block = inhibitors of S. aureus NadD, primary screen, biochemical, colorimetric, uHTS; inhibition, % at 20 µM; 360,000 compounds, 0.78% hits; AID 602399, 2012; purified NadD enzyme, colorimetric absorbance read-out; Nicotinate-nucleotide adenylyltransferase NadD (Staphylococcus aureus N315); in the data active means inhibition above about 26%
SENP1 inh = human SENP1 catalytic domain inhibitors, primary screen, biochemical, FRET, uHTS. Sentrin-specific protease 1 (Homo sapiens), Q9P0U3. recombinant SENP1 catalytic domain, CyPet-SUMO1-YPet FRET cleavage. inhibition, % at 10 µM. 360,000 compounds, 0.21% hits. AID 624204, 2012;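 active means inhibition at least 30% at 10 µM, raw YFP signal under a set limit, fluorescence ratio 0.5 to 1.5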
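Compound: 10 µM single point, 0.5% DMSO; Test system: hSENP1 catalytic domain, recombinant; Timing: 50 min reaction at room temperature; Technique: FRET, CFP and YFP emission; Control set: no-enzyme wells low, DMSO-plus-enzyme wells high control.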
ABHD5-PLIN5 conf = ABHD5-PLIN5 interaction inhibitors, confirmation, biochemical, luminescence. 2,200 compounds, 67% hits. AID 651612, 2012. shares compounds with ABHD5-PLIN5 inh. inhibition, % at 4 µM; in the data active means inhibition above about 23%
HNF4 counter = HNF4 dimerization inhibitors, counter-screen for ABHD5-PLIN5 interaction inhibitor project, biochemical, split-luciferase complementation, luminescence. shares compounds with ABHD5-PLIN5 inh. inhibition, % at 4 µM. 2,200 compounds, 77% hits. AID 651674, 2012;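 active means mean inhibition across replicate wells exceeding the computed hit threshold, cut at about 13% in these data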;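 further: light from luciferase halves that rejoin when HNF4 fusion proteins dimerize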
A number is an active result.

What do the screens show for `C[C@H](CO)N1C[C@H](C)[C@H](CN(C)S(=O)(=O)c2ccc(Cl)cc2)OCc2cnnn2CCCC1=O`?
ABHD5-PLIN5 inh: inactive; NadD block: inactive; SENP1 inh: inactive

What do the screens show for `O=C(Nc1ccc2c(c1)OCCO2)c1cc(F)c(F)cc1Cl`?
ABHD5-PLIN5 inh: 24.0; B2AR ag: inactive; GRK2 aptamer HTS: inactive; NadD block: inactive; SENP1 inh: inactive; ABHD5-PLIN5 conf: inactive; HNF4 counter: inactive

How did COc1cc(C(C)=O)ccc1OCc1cn(CC(=O)c2ccc(O)cc2)nn1 do in these assays?
ABHD5-PLIN5 inh: 25; B2AR ag: inactive; NadD block: inactive; SENP1 inh: inactive; ABHD5-PLIN5 conf: 53; HNF4 counter: 31

How did O=S(=O)(c1ccccc1)c1nc(-c2cccc(Cl)c2)oc1N1CCOCC1 do in these assays?
ABHD5-PLIN5 inh: inactive; B2AR ag: inactive; GRK2 aptamer HTS: inactive; NadD block: inactive; SENP1 inh: inactive

What do the screens show for `Cc1ccc(S(=O)(=O)n2cccc2/C=C/[N+](=O)[O-])cc1`?
ABHD5-PLIN5 inh: 46.5; NadD block: inactive; SENP1 inh: inactive; ABHD5-PLIN5 conf: 101.1; HNF4 counter: 102.0

What do the screens show for `O=C(Nc1ccccc1)C1=C(c2ccccc2)S(=O)(=O)CCS1(=O)=O`?
ABHD5-PLIN5 inh: 87.6; B2AR ag: inactive; NadD block: inactive; SENP1 inh: inactive; ABHD5-PLIN5 conf: 99.9; HNF4 counter: 108.5

Results for CSCCC(NC(=O)c1ccco1)C(=O)NNC(=O)c1n[nH]c(=O)c2ccccc12 (stereo not drawn) ?
ABHD5-PLIN5 inh: 66.2; B2AR ag: inactive; GRK2 aptamer HTS: inactive; NadD block: inactive; SENP1 inh: inactive; ABHD5-PLIN5 conf: inactive; HNF4 counter: inactive

Results for O=C(COc1ccc(-c2nnco2)cc1)Nc1cc([N+](=O)[O-])ccc1F ?
ABHD5-PLIN5 inh: inactive; B2AR ag: inactive; GRK2 aptamer HTS: inactive; NadD block: inactive; SENP1 inh: inactive

What do the screens show for `CC(CCc1ccc(O)cc1)NCc1ccc(Br)cc1` (stereo not drawn)?
ABHD5-PLIN5 inh: inactive; B2AR ag: inactive; GRK2 aptamer HTS: inactive; NadD block: inactive; SENP1 inh: inactive

Results for NC(=O)Cn1c(=O)n(Cc2ccco2)c(=O)c2c3c(sc21)CCCCC3 ?
ABHD5-PLIN5 inh: 62; B2AR ag: inactive; GRK2 aptamer HTS: inactive; NadD block: inactive; SENP1 inh: inactive; ABHD5-PLIN5 conf: 26; HNF4 counter: 41

Results for NC[C@H](Cc1ccccc1)NCCCCC1CCCCC1 ?
ABHD5-PLIN5 inh: inactive; B2AR ag: inactive; GRK2 aptamer HTS: inactive; NadD block: inactive; SENP1 inh: inactive

How did CCCCN(C(=O)c1cc2c(s1)CCCCC2)c1c(N)n(CC(C)C)c(=O)[nH]c1=O do in these assays?
ABHD5-PLIN5 inh: inactive; B2AR ag: inactive; NadD block: inactive; SENP1 inh: inactive

Results for CCN1C(=O)N/C(=C/c2ccc(C)o2)C1=O ?
ABHD5-PLIN5 inh: 42.1; B2AR ag: inactive; GRK2 aptamer HTS: inactive; NadD block: inactive; SENP1 inh: inactive; ABHD5-PLIN5 conf: 26.7; HNF4 counter: 88.6

How did N#C/C(=C\c1cccc2ccccc12)c1nn(-c2ccccc2)c(N)c1C#N do in these assays?
GRK2 aptamer HTS: inactive
